# HKDC1 activator – increases human hexokinase HKDC1 activity | Q2TB90 | recombinant HKDC1, G6PDH/diaphorase resazurin fluorescence; hits give low values | activity change, negative = activation, % at 20 µM | 0.056% of 340,000 active;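 active means activation of 40% or more at 20 µM, a change of -40% or lower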
#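 Dosing: single compound dose of 20 µM, 1% DMSO final / Test system: in-house human HKDC1 enzyme, G6PDH and diaphorase coupling enzymes / Quantity: 5 µg/mL HKDC1 final / Incubation: enzyme reaction 90 min, room temperature, in dark / Buffer or medium: pH 8.0 Tris with MgCl2 / Detection: coupled resazurin-to-resorufin fluorescence, Ex 525/Em 613 nm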
# Active calls of the source: *. These entries were drawn from the full list.
SMILES,HKDC1 activator
COc1ccc(-c2[nH]c(-c3ccc(SC)cc3)nc2SCC(=O)Nc2nccs2)cc1,-54*
Cc1cc2cc(CCNC(=O)c3cccc([N+](=O)[O-])c3)c(=O)[nH]c2cc1C,40
COC(=O)c1cc(=O)n(Cc2ccc(OC)cc2)c(=NCc2ccc(OC)cc2)s1,-43*
CC(C)C(C(=O)O)N1C(=O)/C(=C/C=C/c2ccco2)SC1=S (stereo not drawn),51
O=C(CN1C(=O)/C(=C2\SC(=S)N(CCS(=O)(=O)O)C2=O)c2ccccc21)Nc1cccc(Br)c1,58
CCCc1nc2c(c(=O)c3ccccc3n2C)c(=O)n1-c1ccc(F)cc1,51
COc1cc(NC(=O)c2cnc(N)s2)cc(C(=O)Nc2cccc(C(F)(F)F)c2)c1,59
O=C(O)[C@@H](c1ccccc1)N1Cc2ccccc2C1=O,52
N#CC(C#N)=Cc1cc2ccccc2nc1N1CCCCC1,38
CCOC(=O)C1=C(Cc2ccc(Cl)cc2)C(=O)c2ccccc2C1=O,60
O=C(NCc1ccccn1)c1cc(S(=O)(=O)N2CCN(c3ccccc3)CC2)ccc1Cl,73
CCNc1ccc(Br)cc(C(=O)/C=C/c2c(Cl)cccc2Cl)c1=O,37
Cc1cc2c(N)cccc2nn1,35
Cc1cc(C2=NNC(=Nc3ccc(S(=O)(=O)N4CCOCC4)cc3)SC2)c(C)n1C,-73*
NNc1ncnc2sc3c(c12)CCC3,-102*
S=C(NCCc1ccc(Cl)cc1)NCc1ccccc1,-63*
CCN(CC)Cc1cc(O)c(CN(CC)CC)cc1O,47
Cc1ccccc1N=C1NN=C(c2ccccc2F)CS1,-47*
COc1cc(OC)c(OC)cc1CCC(C)NCCC(c1ccccc1)c1ccccc1 (stereo not drawn),81
COc1ccc2c(c1)C(=NNC(=O)c1ccccn1)c1cc(OC)ccc1-2,42
O=Cc1ccc(Sc2nnc(-c3ccccc3)o2)c([N+](=O)[O-])c1,43
O=S(=O)(Nc1ccc(O)c2ccccc12)c1ccc(F)cc1,43
Cc1cc(C)c2c(=N)c3ccccc3n(CCCCCCCCn3c4ccccc4c(=N)c4c(C)cc(C)nc43)c2n1,74
O=S(=O)(NC1c2cccc3cccc(c23)C1N1CCN(CCO)CC1)c1ccccc1 (stereo not drawn),-66*
Cc1cc(/C=C\c2ccc3cc(N(C)C)ccc3[n+]2C)c(C)n1-c1ccccc1,37
SMILES,HKDC1 activator
O=C(Nc1ccc(Cl)c(Cl)c1)Nc1nnc(-c2ccncc2)s1,41
Cc1[nH]n(-c2ccccc2)c(=O)c1/C=N/Nc1nncc(-c2ccccc2)n1,-47*
O=C(COC(=O)c1n[nH]c2ccccc12)c1cccc(Br)c1,38
CC(=NNC(=S)SCc1ccccc1)c1ccccn1,-47*
COc1ccc(C(=O)c2coc3c2C(=O)C(=O)c2ccccc2-3)cc1,61
Cc1cc(C)c(S(=O)(=O)Nc2cc(SCC(=O)O)c(O)c3ccccc23)cc1C,54
N#CC1(NC(=O)COC(=O)c2cc(O)c3ccccc3c2O)CCCCC1,50
COc1ccc(-n2c(C)cc(C(=O)CCl)c2C)cc1,35
CCOC(=O)c1c(C)[nH]c(C2=NNC(=NC3CC3)SC2)c1C,-77*
N#CC(C#N)=C1SC(=Nc2ccccc2)C(=Nc2ccccc2)N1c1ccccc1,-86*
CCCC(NC(=O)Cc1c(C)c2cc3c(C)c(C)oc3c(C)c2oc1=O)C(=O)N[C@@H](Cc1ccccc1)C(=O)O (stereo partly drawn),52
COc1ccc(CN2C(=O)c3cccnc3C2Nc2cc(Cl)ccc2OC)cc1 (stereo not drawn),52
CC(=O)N(C1=C(Cl)C(=O)c2ccccc2C1=O)C1CCCCC1,58
COc1ccc(-c2cc(N)n(CCC#N)n2)c(OC)c1,40
CCN(CC)CCNc1cc(C)nc2c1C(=O)C(=O)C=C2N1CCCCC1,45
O=C(CCc1ccccc1)NCC(=O)N/N=C/c1ccc(O)cc1O,-43*
CCc1ccc(S(=O)(=O)NCCc2cn3ccccc3n2)s1,39
O=C(NNC(=O)c1cccnc1)NC1CCCCC1,-60*
COC(=O)CCC(=O)Nc1sc(Cc2ccccc2)c(C)c1C(N)=O,-44*
CC1(OC(=O)CCc2ccccc2)C(=O)C=C2C=C(c3ccc(C#N)cc3)N(Cc3ccccc3)C=C2C1=O (stereo not drawn),36
Cc1cc(SCC(=O)c2cccc([N+](=O)[O-])c2)nc(=O)[nH]1,-54*
COc1ccc2[nH]c(=O)c(CN(C3CCCCC3)C(c3nnnn3Cc3ccco3)C(C)C)cc2c1 (stereo not drawn),37
COc1ccc(CN2C(=O)c3cccnc3C2O)cc1 (stereo not drawn),41
COP(=O)(OC)c1ccc(NCc2cc(O)ccc2O)cc1,43
Cc1ccc(C2=NNC(=Nc3ccc(F)cc3)SC2)cc1,-70*
SMILES,HKDC1 activator
Cc1ccc(C)c(-n2c3nc(=O)[nH]c(=O)c-3cc3cc([N+](=O)[O-])ccc32)c1,47
O=C(CNC(=O)/C=C/c1ccco1)N=Nc1c(O)[nH]c2ccccc12,51
CCCc1nc2oc3c(NCC4CCCO4)ncnc3c2c2c1COC(C)(C)C2 (stereo not drawn),35
CCCC(=O)NC1=C(Cl)C(=O)c2ccccc2C1=O,60
S=C1Cc2ccccc2N1,-303*
COc1ccc(C2=CC3=C(Br)C(=O)C(C)(OC(=O)C4CCCC4)C(=O)C3=CO2)cc1 (stereo not drawn),53
C=CC(=O)N1C/C(=C/c2ccc(F)cc2)C(=O)/C(=C\c2ccc(F)cc2)C1,36
O=C(Nc1ccc(F)cc1)C(=O)c1c(O)[nH]c2ccc([N+](=O)[O-])cc12,42
N=C1N(c2ccccc2)C(=S)C(=Nc2ccccc2)N1c1ccccc1,-77*
O=C1C(Nc2ccc(O)cc2)=C/C(=N/S(=O)(=O)c2cccs2)c2ccccc21,60
O=C(NC(=S)NNC(=O)c1cnccn1)c1ccc(F)cc1,-48*
COc1cccc(CC(Cc2nc3ccccc3[nH]2)c2nc3ccccc3[nH]2)c1 (stereo not drawn),50
NC(=NCCCCCCN=C(N)/N=C(\N)Nc1ccc(Cl)cc1)/N=C(\N)Nc1ccc(Cl)cc1,53
CCN(CC)c1ccc(/C=N/NC(=O)c2cccc(S(=O)(=O)Nc3ccccc3OC)c2)c(O)c1,-43*
COc1ccccc1N(CC(=O)N/N=C/c1c(O)ccc2ccccc12)S(C)(=O)=O,-40*
Oc1ccc(-c2cnns2)c(O)c1,45
CCOC(=O)c1c(C)[nH]c(C2=NNC(=Nc3ccccc3OC)SC2)c1C,-165*
CCOC(=O)c1cc2c(=Cc3ccc(N(C)C)cc3)c3ccccc3n2[n+]1C,37
Cc1ccccc1NC1=C/C(=N\S(=O)(=O)c2cccs2)c2ccccc2C1=O,63
C/C(=N\NC(=O)c1cc(C2CC2)nc2ccccc12)c1ccc(O)cc1O,-44*
O=C(CNC(=O)c1cccs1)N/N=C/c1ccc(O)cc1O,-46*
O=C(O)c1cc(O)c2c(c1)[C@@H]([C@H]1c3cc(C(=O)O)cc(O)c3C(=O)c3c(O[C@@H]4O[C@H](CO)[C@@H](O)[C@H](O)[C@H]4O)cccc31)c1cccc(O[C@@H]3O[C@H](CO)[C@@H](O)[C@H](O)[C@H]3O)c1C2=O,80
COc1ccc2[nH]c3c4c(ccc3c2c1)C(=O)C=CC4=O,51
O=C(O)c1ccccc1-c1c2cc(I)c(=O)c(I)c-2oc2c(I)c(O)c(I)cc12,69
CCc1c(C)c(C#N)c2nc3ccccc3n2c1NC,-66*
O=C1C(N2CCOCC2)=C(n2nnc3ccccc32)C(=O)c2ccccc21,43
COc1cc(/C=C(\C#N)c2nc3ccc(C)cc3[nH]2)cc([N+](=O)[O-])c1O,41
